According to ChEMBL document CHEMBL1938355, “Antimycobacterial activities of 5-alkyl (or halo)-3'-substituted pyrimidine nucleoside analogs” (Bioorg Med Chem Lett, 2012):
Converted amounts (≈) assume the structure as drawn. The source made the active and inactive calls. The rule behind the calls is not given here.

Tests used:
Mycobacterium avium [1] = assay: Antimycobacterial activity against Mycobacterium avium ATCC 25291 assessed as growth inhibition at 2 ug/ml by microplate alamar blue assay; assay type: functional, Mycobacterium avium subsp. avium ATCC 25291; details: read-out: GI
[2] = test system: Mycobacterium tuberculosis; assay: Antimycobacterial activity against Mycobacterium tuberculosis H37Ra assessed as growth inhibition at 0.5 to 1 ug/ml by microplate alamar blue assay; assay type: functional
Method in brief: (§1)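 Strains obtained from ATCC. Tested by microplate alamar blue assay. Compounds made up as 10 mg/mL DMSO stocks, then serially diluted in 7H9GC medium. Final test concentrations were 100, 50, 25, 10, 5, 1 and 0.5, each in triplicate. Experiments were run twice, and mean percent growth inhibition is reported.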

[3] = Cytotoxicity against human HuH7 cells by [3H]thymidine incorporation assay; assay type: cell-based, Huh-7
[4] = test system: Mycobacterium tuberculosis; assay: Antimycobacterial activity against Mycobacterium tuberculosis H37Ra assessed as growth inhibition at 0.5 to 100 ug/ml by microplate alamar blue assay; assay type: functional, organism-based; method in brief: as §1
Huh-7 [5] = assay: Cytotoxicity against human HuH7 cells up to 100 ug/ml by [3H]thymidine incorporation assay; assay type: cell-based
[6] = Cytotoxicity against human HuH7 cells by XTT assay; assay type: cell-based, Huh-7
Huh-7 [7] = assay: Cytotoxicity against human HuH7 cells up to 100 ug/ml by XTT assay; assay type: cell-based
Mycobacterium avium [8] = assay: Antimycobacterial activity against Mycobacterium avium ATCC 25291 assessed as growth inhibition at 0.5 to 100 ug/ml by microplate alamar blue assay; assay type: functional; details: Mycobacterium avium subsp. avium ATCC 25291
Method in brief: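 M. avium ATCC 25291 (ATCC stock) in 7H9GC medium, microplate alamar blue read-out. Compounds dissolved in DMSO at 10 mg/mL (stock), diluted in medium to final 100, 50, 25, 10, 5, 1 and 0.5 µg/mL, each in triplicate. Two independent experiments; mean percent growth inhibition reported, SD within 10% of mean.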

[9] = test system: Mycobacterium tuberculosis; assay: Antimycobacterial activity against Mycobacterium tuberculosis H37Ra assessed as growth inhibition at 100 ug/ml by microplate alamar blue assay; assay type: functional; details: read-out: GI; method in brief: as §1
[10] = test system: Mycobacterium tuberculosis; assay: Antimycobacterial activity against Mycobacterium tuberculosis H37Ra assessed as growth inhibition at 5 ug/ml by microplate alamar blue assay; assay type: functional; details: read-out: GI; method in brief: as §1
[11] = test system: Mycobacterium tuberculosis; assay: Antimycobacterial activity against Mycobacterium tuberculosis H37Ra assessed as growth inhibition at 50 ug/ml by microplate alamar blue assay; assay type: functional; details: read-out: GI; method in brief: as §1
[12] = test system: Mycobacterium tuberculosis; assay: Antimycobacterial activity against Mycobacterium tuberculosis H37Ra by microplate alamar blue assay; assay type: functional
Mycobacterium avium [13] = assay: Antimycobacterial activity against Mycobacterium avium ATCC 25291 assessed as growth inhibition at 50 ug/ml by microplate alamar blue assay; assay type: functional, Mycobacterium avium subsp. avium ATCC 25291; details: read-out: GI; method in brief: as §1
Mycobacterium avium [14] = assay: Antimycobacterial activity against Mycobacterium avium ATCC 25291 assessed as growth inhibition at 100 ug/ml by microplate alamar blue assay; assay type: functional, Mycobacterium avium subsp. avium ATCC 25291; details: read-out: GI; method in brief: as §1
[15] = test system: Mycobacterium tuberculosis; assay: Antimycobacterial activity against Mycobacterium tuberculosis H37Ra assessed as growth inhibition at 15 to 20 ug/ml by microplate alamar blue assay; assay type: functional
Mycobacterium avium [16] = assay: Antimycobacterial activity against Mycobacterium avium ATCC 25291 assessed as growth inhibition at 10 ug/ml by microplate alamar blue assay; assay type: functional, Mycobacterium avium subsp. avium ATCC 25291; details: read-out: GI; method in brief: as §1
[17] = test system: Mycobacterium tuberculosis; assay: Antimycobacterial activity against Mycobacterium tuberculosis H37Ra assessed as growth inhibition at 10 ug/ml by microplate alamar blue assay; assay type: functional; details: read-out: GI; method in brief: as §1
Mycobacterium avium [18] = assay: Antimycobacterial activity against Mycobacterium avium ATCC 25291 by microplate alamar blue assay; assay type: functional, Mycobacterium avium subsp. avium ATCC 25291

Row | SMILES | CC50 [3] | growth inhibition (GI) [4] | Activity (Huh-7 [5]) | CC50 [6] | Activity (Huh-7 [7]) | growth inhibition (GI) (Mycobacterium avium [8]) | further results
1 | CO[C@H]1/C=C/O[C@@]2(C)Oc3c(C)c(O)c4c(O)c(c(/C=N/N5CCN(C)CC5)c(O)c4c3C2=O)NC(=O)/C(C)=C\C=C\[C@H](C)[C@H](O)[C@@H](C)[C@@H](O)[C@@H](C)[C@H](OC(C)=O)[C@@H]1C [RIFAMPIN] |  |  |  |  |  |  | inhibition of growth at 2 µg/mL (Mycobacterium avium [1]): 90%; growth inhibition (GI) [2]: 100%
2 | CCc1cn([C@H]2C[C@H](F)[C@@H](CO)O2)c(=O)[nH]c1=O | > 100 µg/mL | inactive | Non-toxic | > 100 µg/mL | Non-toxic | inactive | 
3 | CC[C@H]1OC(=O)[C@H](C)[C@@H](O[C@H]2C[C@@](C)(OC)[C@@H](O)[C@H](C)O2)[C@H](C)[C@@H](O[C@@H]2O[C@H](C)C[C@H](N(C)C)[C@H]2O)[C@](C)(OC)C[C@@H](C)C(=O)[C@H](C)[C@@H](O)[C@]1(C)O [CLARITHROMYCIN] |  |  |  |  |  |  | inhibition of growth at 2 µg/mL (Mycobacterium avium [1]): 100%
4 | [N-]=[N+]=N[C@H]1C[C@H](n2cc(Cl)c(=O)[nH]c2=O)O[C@@H]1CO | > 100 µg/mL |  | Non-toxic | > 100 µg/mL | Non-toxic | inactive | inhibition of growth at 100 µg/mL [9]: 50%
5 | CCc1cn([C@H]2C[C@@H](O)[C@@H](CO)O2)c(=O)[nH]c1=O | > 100 µg/mL | inactive | Non-toxic | > 100 µg/mL | Non-toxic | inactive | 
6 | [N-]=[N+]=N[C@H]1C[C@H](n2cc(F)c(=O)[nH]c2=O)O[C@@H]1CO | > 100 µg/mL | inactive | Non-toxic | > 100 µg/mL | Non-toxic | inactive | 
7 | N[C@@H]1CONC1=O [CYCLOSERINE] |  |  |  |  |  |  | inhibition of growth at 5 µg/mL [10]: 50%; inhibition of growth at 50 µg/mL [11]: 100%; MIC50 [12]: 5 µg/mL (≈ 49 µM); inhibition of growth at 50 µg/mL (Mycobacterium avium [13]): 100%; inhibition of growth at 100 µg/mL (Mycobacterium avium [14]): 100%; growth inhibition (GI) [15]: 80%; inhibition of growth at 10 µg/mL (Mycobacterium avium [16]): 15%; inhibition of growth at 10 µg/mL [17]: 60%
8 | CCc1cn([C@H]2C[C@H](N=[N+]=[N-])[C@@H](CO)O2)c(=O)[nH]c1=O | > 100 µg/mL |  | Non-toxic | > 100 µg/mL | Non-toxic |  | inhibition of growth at 50 µg/mL [11]: 60%; MIC50 [12]: 10 µg/mL (≈ 35.6 µM); inhibition of growth at 50 µg/mL (Mycobacterium avium [13]): 60%; MIC50 (Mycobacterium avium [18]): 10 µg/mL (≈ 35.6 µM); inhibition of growth at 100 µg/mL (Mycobacterium avium [14]): 100%; inhibition of growth at 100 µg/mL [9]: 60%; inhibition of growth at 10 µg/mL (Mycobacterium avium [16]): 50%; inhibition of growth at 10 µg/mL [17]: 50%
9 | Cc1cn([C@H]2C[C@H](N)[C@@H](CO)O2)c(=O)[nH]c1=O [3-AMINO- 3-DEOXYTHYMIDINE] | > 100 µg/mL | inactive | Non-toxic | > 100 µg/mL | Non-toxic | inactive | 
10 | [N-]=[N+]=N[C@H]1C[C@H](n2cc(Br)c(=O)[nH]c2=O)O[C@@H]1CO | > 100 µg/mL |  | Non-toxic | > 100 µg/mL | Non-toxic | inactive | inhibition of growth at 100 µg/mL [9]: 30%
11 | CCc1cn([C@H]2CC[C@@H](CO)O2)c(=O)[nH]c1=O | > 100 µg/mL | inactive | Non-toxic | > 100 µg/mL | Non-toxic | inactive | 
12 | CCc1cn([C@H]2C[C@H](I)[C@@H](CO)O2)c(=O)[nH]c1=O | > 100 µg/mL | inactive | Non-toxic | > 100 µg/mL | Non-toxic | inactive | 
13 | O=c1[nH]c(=O)n([C@H]2C[C@H](F)[C@@H](CO)O2)cc1C(F)(F)F | > 100 µg/mL | inactive | Non-toxic | > 100 µg/mL | Non-toxic |  | inhibition of growth at 100 µg/mL (Mycobacterium avium [14]): 25%
